# RBBP9 inh – inhibitors of human serine hydrolase RBBP9 | AID 1515 | inhibition, % at 7.94 µM | O75884 | 0.2% of 220,000 active | recombinant RBBP9, FP-Rh probe fluorescence polarization;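 active = inhibition above the campaign mean of all tested compounds plus 3 SD, cut at about 14% in these data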;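 note: plate controls were DMSO wells with RBBP9 for no effect and wells lacking RBBP9 protein for full effect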
# Target sequence (O75884 whole entry, looked up): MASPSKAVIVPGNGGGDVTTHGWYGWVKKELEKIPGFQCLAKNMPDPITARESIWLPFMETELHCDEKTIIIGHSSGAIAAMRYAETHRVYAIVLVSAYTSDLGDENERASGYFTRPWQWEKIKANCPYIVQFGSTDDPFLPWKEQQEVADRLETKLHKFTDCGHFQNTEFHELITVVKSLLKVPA
#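 Controls: DMSO-treated enzyme wells and wells lacking RBBP9 | Material: RBBP9 protein | Technique: Fluorescence polarization | Replication: Single well per compound, no replicates | Buffer or medium: Tris-NaCl-Pluronic buffer, pH 8.0 | Timing: 30 min compound preincubation, 45 min probe labeling, 25 °C | Read-out basis: Percent inhibition from mP, scaled between DMSO and no-protein wells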
# ABCB1 inh – blocks JC-1 efflux by human ABCB1 transporter; P08183; CCRF-Adr cells, flow cytometry; inhibition, % at 6.6 µM; 0.067% of 190,000 active; AID 1326; in the data active = inhibition above about 40%;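 note: 0% = vehicle and 100% = reference inhibitor; higher value means more JC-1 retained so stronger ABCB1 efflux block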
# ABCG2 inh – inhibitors of human ABCG2 transporter, ABCB1 counter-screen; inhibition, % at 6.6 µM; Q9UNQ0; 0.1% of 190,000 active; IgMXP3 cells, JC-1 efflux, flow cytometry;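 active = inhibition above 80%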;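 note: 0% = DMSO and 100% = nicardipine control wells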
#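 Test system: IgMXP3 (ABCG2) plus far-red-tagged CCRF-Adr (ABCB1) cells / Amount: 3 million cells/mL in well / Reagent: JC-1 transporter substrate / Timing: 10 min compound exposure, 25 °C / Signal: flow cytometry, 530 nm JC-1 signal / Read-out: percent efflux inhibition, scaled nicardipine 100% to DMSO 0% / Benchmarks: nicardipine as high control, DMSO as low control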
# PGE2 EP2 inh – blocks the human prostaglandin E2 receptor EP2 | inhibition, % at 25 µM | C6 glioma cells expressing human EP2, cAMP TR-FRET; cells stimulated with saturating PGE2 | P43116 | AID 1422 | 0.52% of 260,000 active;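 active = percent inhibition above 40 after rounding to a whole number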;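 note: rat C6 glioma host cells with rolipram phosphodiesterase inhibitor present; the protocol text gives 20 µM as final concentration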
# Target sequence (P43116 whole entry, looked up): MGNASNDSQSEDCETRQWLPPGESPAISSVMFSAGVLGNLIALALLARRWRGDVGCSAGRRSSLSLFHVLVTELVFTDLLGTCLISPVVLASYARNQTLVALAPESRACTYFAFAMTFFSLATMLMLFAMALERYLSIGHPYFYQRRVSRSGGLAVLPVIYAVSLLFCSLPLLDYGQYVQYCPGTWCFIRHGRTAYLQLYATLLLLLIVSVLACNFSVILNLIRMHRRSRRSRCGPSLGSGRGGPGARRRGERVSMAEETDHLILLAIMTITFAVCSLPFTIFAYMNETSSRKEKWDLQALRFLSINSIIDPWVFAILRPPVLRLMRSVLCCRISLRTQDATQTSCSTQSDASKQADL
# EP2 modulator – modulates human prostaglandin E2 receptor EP2 signaling; EP2-expressing cells, cAMP HTRF FRET, PGE2 co-stimulation; induction, % at 25 µM; 0.83% of 260,000 active;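 active = compounds whose cAMP rise, as percent of the full-agonist control response, exceeds 60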;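 note: rat C6 glioma line stably carrying human EP2 under a CMV promoter; the protocol text gives 20 µM as final concentration; 100% = response of wells given 1 µM PGE2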
# An asterisk follows results filed as active; nt = no result given; ! = not confirmed by another sample. Compounds with a hit are over-represented: about 1.5% of the library has one in this group of screens.
SMILES,RBBP9 inh,ABCB1 inh,ABCG2 inh,PGE2 EP2 inh,EP2 modulator
Cc1cc(C)c2cc(CN(Cc3ccco3)C(=S)NCc3ccccc3)c(=O)[nH]c2c1,nt,nt,nt,9.2,19.2
CCOc1ccc(/C=c2\sc3nc(-c4ccco4)nn3c2=O)cc1OCC,1.9,0.2,0.8,8.1,75.1*
NC(=O)c1c(N)sc2c1CCC2,-6.3,-0.1,1.5,4.2,-12.2
O=C(O)c1ccccc1C(=O)Nc1ccccc1,-0.4,0.3,-0.4,4.5,7.2
CCOC(=O)C(=CNc1cc(C)ccc1-n1cccc1)C(=O)OCC,-0.1,nt,nt,3.8,64.7*
CCNc1nc(CC)nc2c1oc1ccccc12,-2.1,0.1,0.8,6.0,-4.6
CCCCCC(=O)Nc1cc(N(C)C)nc2ccccc12,-7.8,0.3,5.8,39.8*,nt
CC1(C)CCC2=C(O1)c1ccccc1C(=O)C2=O,nt,nt,nt,40.6*,-31.4
Cc1ccc2nc(-c3ccc(NC(=O)c4ccc(N)cc4)c(S(=O)(=O)O)c3)sc2c1,nt,nt,nt,45.9*,-11.6
COc1ccc(N2CCN(c3ncnc4c3[nH]c3ccccc34)CC2)cc1,2.1,-0.1,-0.2,54.2*,-44.9
CC(C)(C)N1C(=O)Cc2c1nc(N)c1c(N)nc(N3CCCCC3CO)c(C#N)c21 (configuration not stated),6.6,0.0,-0.2,44.1*,-29.1
COc1ccc(-c2cnc(NC(=O)CCn3nc(C)c(C)c3C)n2C)cc1,nt,nt,nt,3.8,-50.3
CCC(C)(C)n1nnnc1CN(Cc1ccc(C)cc1)Cc1cc2cc3c(cc2[nH]c1=O)OCCO3,nt,nt,nt,12.4,26.6
Oc1ccc(NCc2ccccc2OCc2ccccc2F)cc1,6.5,0.8,31.1,16.9,30.3
N#Cc1nc(-c2ccccc2Cl)oc1N1CCCCC1,4.8,0.3,4.8,9.4,63.1*
CCc1cc2cc3c(cc2nc1SCC(=O)Nc1cc(C)on1)OCO3,-6.7,0.2,1.1,17.1,72.7*!
CCc1ccccc1-n1c(SCC(=O)N2CCCC2)nnc1-c1ccccn1,-6.3,1.3,3.6,7.6,3.5
S=C(Nc1ccc2c(c1)Cc1ccccc1-2)Nc1ccc2c(c1)Cc1ccccc1-2,nt,nt,nt,55.3*,-14.3
C/C=C/Cn1c(SCc2ccc(Cl)cc2)nc2c1c(=O)[nH]c(=O)n2C,3.8,0.2,4.5,7.5,63.4*
Cc1cc(NC(=O)CSc2nc3c(c(-c4cccnc4)c2C#N)CCC3)no1,-8.6,2.0,10.9,49.2*,30.8
CCCn1c(SCc2ccc(Cl)cc2)nc2c1c(=O)[nH]c(=O)n2C,-7.5,-0.7,0.4,4.4,47.8
COCCN1C(=O)C(=O)/C(=C(\O)c2ccc(OC)cc2)C1c1cccc2ccccc12 (configuration not stated),nt,nt,nt,14.4,25.6
CCCCC[C@H](O)/C=C/[C@@H]1[C@@H](CCCCCCC(=O)O)[C@@H](O)C[C@H]1O,0.3,0.0,1.8,10.0,82.5*
CSc1ccccc1C(=O)Nc1nc2ccccc2[nH]1,-1.4,1.2,5.2,4.7,-40.5
C=CCSc1nc2c(c(=O)n(C)c(=O)n2C)n1Cc1ccccc1Cl,nt,nt,nt,7.8,93.0*
SMILES,RBBP9 inh,ABCB1 inh,ABCG2 inh,PGE2 EP2 inh,EP2 modulator
COc1ccc([C@@H]2C[C@H](OC(=O)c3cscn3)C(=O)N2C)cc1,nt,nt,nt,nt,-8.3
CC(=O)COC(=O)c1cc(-c2ccc(C)cc2)nc2ccccc12,-12.1,0.6,2.5,12.1,-46.6
Cc1ccc(C2CC2c2n[nH]c(=S)n2-c2cccc(C)c2)cc1 (configuration not stated),-4.6,-0.6,-1.0,6.2,29.7
CCOc1cc2c(C#N)c(N3CCCC3)nc(N)c2c(N)n1,nt,nt,nt,11.1,nt
O=C(O)c1ccccc1-c1ccccc1C(=O)Nc1ccc2c(c1)Cc1cc(F)ccc1-2,nt,nt,nt,43.3*,6.8
Cc1cccc2cc(C(c3nnnn3Cc3ccc(F)cc3)N3CCCCC3)c(=O)[nH]c12 (configuration not stated),nt,nt,nt,7.4,-14.1
CCCC(c1nnnn1Cc1ccccc1)N(Cc1cc2cccc(C)c2[nH]c1=O)C1CCCCC1 (configuration not stated),nt,nt,nt,8.1,69.5*
COc1ccc2[nH]c(=O)c(CN(Cc3ccc4c(c3)OCO4)Cc3nnnn3C(C)(C)C)cc2c1,nt,nt,nt,15.5,15.8
CCN(c1ccccc1)S(=O)(=O)c1ccc(F)cc1C,-3.3,0.8,10.0,10.5,62.5*
CCc1cc2cc3c(cc2nc1SCC(=O)NCc1ccccc1)OCO3,nt,nt,nt,17.1,81.1*
Cc1cc(C)c(OCC(=O)Nc2sc3c(c2C#N)CCC3)c(Cl)c1,nt,nt,nt,17.7,-4.4
Nc1nc(-c2ccccc2)c(-c2ccccc2)c(-c2nc(N)nc(-c3ccccc3)c2-c2ccccc2)n1,nt,nt,nt,47.8*,13.0
CC1=C(C(=O)Nc2ccccc2C)C(c2ccc3c(c2)OCO3)C2=C(CCCC2=O)N1 (configuration not stated),nt,nt,nt,7.6,-10.4
COc1cc(/C=C/c2nc3ccc([N+](=O)[O-])cc3s2)ccc1OCC(=O)O,-9.6,nt,nt,11.0,85.2*
CCn1c[n+](CC(O)COc2ccc(C(C)=O)cc2)c2cc(C)c(C)cc21 (configuration not stated),nt,nt,nt,8.7,-1.9
Fc1ccc2[nH]c3c(N4CCN(c5ccccc5)CC4)ncnc3c2c1,7.0,1.1,3.9,87.6*,-43.7
C[C@H]1C[C@@H]2[C@@H]3CCC4=CC(=O)C=C[C@@]4(C)[C@@]3(Cl)[C@H](Cl)C[C@@]2(C)[C@]1(O)C(=O)COP(=O)(O)O,nt,nt,nt,40.7*,15.7
Cc1cc(C)n(CCC(=O)N2CCC(c3nc(C)ncc3-c3ccncc3)CC2)n1,nt,nt,nt,nt,-16.0
COc1ccc(Nc2nc(N)c([N+](=O)[O-])c(NCc3ccccc3)n2)cc1,-10.2,nt,nt,7.1,36.6
CNc1oc(-c2ccccc2Cl)nc1P(=O)(c1ccccc1)c1ccccc1,-7.5,1.0,3.4,6.9,39.0
O=C(Nc1nc2c(Cl)ccc(Cl)c2s1)c1ccco1,-9.7,-0.5,0.2,70.0*,-16.7
NCCC1([N+](=O)[O-])CCNCC1,nt,nt,nt,50.2*,8.4
CCCCN1C(=O)C2ON(c3ccccc3C)C(c3ccco3)C2C1=O (configuration not stated),-1.4,0.9,1.9,12.0,63.5*
CC1CC2(CCCCC2)Nc2c1ccc1ccccc21 (configuration not stated),-7.7,0.9,7.2,15.7,63.0*
Cc1ccc(C(=O)Nc2ccc(N3CCOCC3)cc2)c(Cl)c1,nt,nt,nt,18.5,-19.3
CN(C)c1cccc(NC(=O)c2ccco2)c1,-5.3,-0.5,1.0,1.1,-38.4
Fc1ccc(Cn2cccc2C2=NC(c3ccccc3)CO2)cc1 (configuration not stated),-8.6,-0.3,-0.1,1.4,61.2*
Cn1c(=O)c2c(nc(NCc3ccccc3)n2Cc2ccc(F)cc2)n(C)c1=O,-3.1,-2.3,-0.9,13.0,64.0*
COc1ccc(CC(=O)NNC(=O)COc2ccc3ccccc3c2)cc1,-6.7,0.0,-0.3,102.8*,-76.7

# Assay outcomes: PubChem BioAssay, several laboratories
